Experimental data reported in publication PMC3041911 (Journal of Molecular Neuroscience, 2010).
Values joined by “and” are separate entries in the source; they are usually repeats but may differ in a detail not shown here. Identical values can stand only once. Like-named read-outs stand apart in the source and are kept apart here.

Assays:
[1] = system: Aβ38, Aβ40 and Aβ42 formation in H4 cells overexpressing human APPK595N/M596L; experiment: Aβ secretion assay; assay type: cell-based; details: for Emax: Homo sapiens; for Aβ38 E max / Aβ40 E max / Aβ42 E max / IC50: H4 cells hAPPK595N/M596L, 24 h treatment; for Effect on Aβ species at low nanomolar (sub-inhibitory) concentrations: low nanomolar concentrations (DAPT: 10 nM)
Procedure, shortened: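 H4 human neuroglioma line stably transfected with human APP695 K595N/M596L (Swedish) under a CMV/chicken β-actin promoter. Cells were plated at 1×10^4 per 96-well in OptiMEM with 10% FBS, 1% penicillin/streptomycin, 200 μg/ml hygromycin-B and 2.5 μg/ml blasticidin-S. After 48 h the medium was exchanged and cells were dosed for 24 h at 37°C, 5% CO2 with DMSO-dissolved compound at a range of concentrations, vehicle constant.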

[2] = system: Aβ38, Aβ40 and Aβ42 formation in primary chicken telencephalic neurons; experiment: Aβ secretion assay; assay type: cell-based; details: for Aβ38 E max / Aβ40 E max / Aβ42 E max / IC50: 24 h treatment
Procedure, shortened: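 Telencephalic neurons from E8 Lohman Brown chicken embryos, mechanically dissociated through a nylon sieve. Neurons were plated at 1.8×10^6 per poly-D-lysine-coated 24-well in DMEM (4.5 g glucose/l, 5% Nu Serum, 0.01% gentamicin, 2 mM L-glutamine). After 48 h the medium was exchanged and neurons were treated for 24 h at 37°C, 5% CO2 with DMSO-dissolved compound at a range of concentrations, vehicle constant.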

[3] = system: H4 cells overexpressing human APPK595N/M596L; experiment: MTT viability assay, H4 cells; assay type: cell-based; details: data not shown
[4] = system: primary chicken telencephalic neurons; experiment: MTT viability assay, primary chicken neurons; assay type: cell-based; details: data not shown
Procedure, shortened: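 MTT viability assay in primary E8 chicken telencephalic neurons. Neurons were plated at 3×10^5 per poly-D-lysine-coated 96-well in DMEM with 5% Nu Serum, 0.01% gentamicin and 2 mM L-glutamine, kept at 37°C, 5% CO2, and exposed to DMSO-dissolved compound over a concentration range.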

Aβ42 levels = details: 100 μM; ref Okochi et al. [2006]; cited from earlier work
[5] = system: Aβ formation in primary human neuronal cultures; details: read-out: IC50 Aβ total, ref Dovey et al. [2001]; cited from earlier work
[6] = system: total Aβ content in brain tissue; details: in vivo administration; ref Dovey et al. [2001]; cited from earlier work
[7] = H4 cells, 10 μM compound, 24 h, mean ± SEM
[8] = primary chicken neurons, 10 μM compound, 24 h, mean ± SEM
[9] = read-out: Aβ38 IC50, primary chicken neurons
[10] = read-out: Aβ40 IC50, primary chicken neurons
[11] = read-out: Aβ42 IC50, primary chicken neurons
[12] = H4 cells, 100 μM compound, 24 h, mean ± SEM
[13] = primary chicken neurons, 50 μM compound, 24 h, mean ± SEM
[14] = primary chicken neurons, 25 μM compound, 24 h, mean ± SEM

Compound	Aβ38 level in percent of vehicle-treated cultures [2, 8] [%]	Aβ42 level in percent of vehicle-treated cultures [2, 8] [%]	Cell viability (MTT), result in words [3]	Cell viability (MTT), result in words [4]	Aβ38 E max [1] [%]	Aβ40 E max [1] [%]	Aβ42 E max [1] [%]	IC50 ([1]; read-out: Aβ38 IC50)	IC50 ([1]; read-out: Aβ40 IC50)	IC50 ([1]; read-out: Aβ42 IC50)	Concentration at which Aβ38, Aβ40 and Aβ42 levels start to decline ([2]; primary chicken neurons, 24 h) [nM]	Aβ38 E max ([2]; primary chicken neurons) [%]	Aβ40 E max ([2]; primary chicken neurons) [%]	Aβ42 E max ([2]; primary chicken neurons) [%]	IC50 [2, 9] [nM]	IC50 [2, 10]	IC50 [2, 11] [nM]	Aβ42 level in percent of vehicle-treated cultures [1, 12] [%]	Concentration at which Aβ42 levels start to decline ([1]; H4 cells, 24 h) [µM]	Emax ([1]; 24 h, read-out: Aβ42 E max) [%]	other results
CCCC[C@@H](C=O)NC(=O)[C@H](CC(C)C)NC(=O)OCc1ccccc1 [Calpeptin, benzyloxycarbonylleucyl-norleucinal]	31.1 ± 1.8	259.3 ± 7.3	No toxicity	No toxicity																	Aβ38 level in percent of vehicle-treated cultures [1, 7]: 12.9 ± 2.6%; Aβ40 level in percent of vehicle-treated cultures [1, 7]: 35.5 ± 2.2%; Aβ42 level in percent of vehicle-treated cultures [1, 7]: 90.3 ± 6.0%; Effect on Aβ levels up to 1 μM ([1]; H4 cells, up to a concentration of 1 μM): did not evoke any dramatic changes; Emax ([1]; 24 h, read-out: Aβ38 E max): 100%; Emax ([1]; 24 h, read-out: Aβ40 E max): 100%; Aβ40 level in percent of vehicle-treated cultures [2, 8]: 89.9 ± 3.8%; Effect on Aβ levels up to 1 μM ([2]; primary chicken neurons, up to a concentration of 1 μM): no effect
β-secretase inhibitor IV			no reduction in cell viability	no reduction in cell viability	88	79	86	92.3 nM	125 nM	216 nM	5	91	76	70	3.7	4.7 nM	4.8				Potency of BACE-1 inhibition in primary cells relative to H4 cell line ([2]; primary chicken neurons versus H4 cells hAPPK595N/M596L): approximately tenfold more potent; Aβ42 reduction ([2]; primary chicken neurons, inhibitor concentration 25 nM): more than 50%
O=C(O)c1cc(Oc2ccc([N+](=O)[O-])cc2)cc(Oc2ccc([N+](=O)[O-])cc2)c1 [CW, 3,5-bis(4-nitrophenoxy)benzoic acid]	127.9 ± 0.9	63.6 ± 2.4	no cell toxicity															16.0 ± 1.8	50	100	Aβ38 level in percent of vehicle-treated cultures [1, 12]: 287.5 ± 31.2%; Aβ38 level in percent of vehicle-treated cultures [2, 13]: 159.3 ± 8.0%; Aβ42 level in percent of vehicle-treated cultures [2, 13]: 29.9 ± 1.2%; Concentration at which Aβ42 levels start to decline ([2]; primary chicken neurons, 24 h): 5 µM; Aβ40 content (effect in words) ([2]; primary chicken neurons, up to 50 μM compound): unchanged; Concentration at which toxicity starts (viability assay) [4]: 150 µM; Effect on Aβ42 levels (Aβ42 levels): reduce Aβ42 levels
CSc1ccc(/C=C2/C(C)=C(CC(=O)O)c3cc(F)ccc32)cc1 [Sulindac sulfide, (Z)-5-fluoro-2-methyl-1-[p-(methylthio)benzylidene]indene-3-acetic acid]																		39.3 ± 2.0	50	100	Aβ42 level in percent of vehicle-treated cultures ([1]; H4 cells, 50 μM compound, 24 h, mean ± SEM): 75.0 ± 7.1%; Aβ40 production (effect in words) ([1]; H4 cells, 100 μM compound, 24 h): unaltered; Aβ38 level in percent of vehicle-treated cultures [2, 14]: approximately 149.7 ± 6.4%; Aβ42 level in percent of vehicle-treated cultures [2, 14]: 54.7 ± 6.4%; Aβ42 level in percent of vehicle-treated cultures [2, 13]: 25.3 ± 2.1%; Concentration at which Aβ42 levels start to decline ([2]; primary chicken neurons, 24 h): 25 µM; Concentration at which cell toxicity starts (viability assay) ([3]; minor cell toxicity): 150 µM; Concentration at which toxicity starts (viability assay) [4]: 75 µM
C[C@H](NC(=O)Cc1cc(F)cc(F)c1)C(=O)N[C@H](C(=O)OC(C)(C)C)c1ccccc1 [DAPT, N-[N-(3,5-difluorophenacetyl-L-alanyl)]-S-phenylglycine t-butyl ester]			not affected	not affected	100	100	100	50.3 nM and 50 nM	61.4 nM and 61 nM	63.8 nM and 64 nM	100	100	100	100	71.2	92.8 nM and 93 nM	101				Concentration at which Aβ38, Aβ40 and Aβ42 levels start to decline ([1]; H4 cells, 24 h): 50 nM; Effect on Aβ species at low nanomolar (sub-inhibitory) concentrations ([1]; H4 cells): increased the formation of all three Aβ species; Effect on Aβ species at low nanomolar (sub-inhibitory) concentrations ([2]; primary chicken neurons): no dramatic increase in Aβ levels; IC50 [5]: 115 nM; Concentration in brain tissue that reduced total Aβ content [6]: ≥ 200 nM
COC(=O)[C@@H](NC(=O)[C@H](C)NC(=O)Cc1cc(F)cc(F)c1)c1ccccc1 [DAPM, N-(N-3,5-difluorophenacetyl)-L-alanyl-S-phenylglycine methyl ester]			no effect on cell viability	no effect on cell viability	100	100	100	19.9 nM and 20 nM	23.1 nM and 23 nM	25.9 nM and 26 nM	50	100	100	100	61.9	99.7 nM and 100 nM	107				Concentration at which Aβ38, Aβ40 and Aβ42 levels start to decline ([1]; H4 cells, 24 h): 50 nM; Effect on Aβ species at low nanomolar (sub-inhibitory) concentrations ([1]; H4 cells): increase of all three Aβ forms; Effect on Aβ species at low nanomolar (sub-inhibitory) concentrations ([2]; primary chicken neurons): no increase in Aβ secretion
